How the values were obtained:
[1] = tested on: Mus musculus; experiment: Compound was tested for anticonvulsant potency using the intravenous-BIC (bicuculline) test in mice; compound at 200 mg/kg induced impaired gait, loss of the righting reflex, and impaired breathing; type: functional
Procedure, shortened: (§1)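 Male Crl:CD-1(ICR)BR mice (22-24 g) were dosed orally at 5 mL/kg 60 min before bicuculline 0.6 mg/kg, a dose giving tonic extensor convulsions in at least 97% of vehicle-treated mice. Protection from tonic extension was scored for each mouse. ED50 (95% confidence interval) was obtained by probit analysis, with 10-20 animals per dose.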

[2] = species on record: Mus musculus; experiment: Anticonvulsant potency using the maximal electroshock test in mice; type: functional
Procedure, shortened: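 Male mice received intra-aural shocks through clip electrodes (0.7 s, 28 mA, 80 Hz pulse train, 0.4 ms pulses), a stimulus giving hindlimb tonic extension in at least 97% of controls. Compound was given orally 60 min or ip 30 min beforehand, at 5 mL/kg. Protection meant complete suppression of the hindlimb tonic extensor component. ED50 (95% confidence interval) was obtained by probit analysis, with 10-20 animals per dose.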

[3] = tested on: Mus musculus; experiment: Anticonvulsant potency using the intravenous-BIC (bicuculline) test in mice; type: functional; procedure, shortened: as §1
[4] = Toxicity using neurological impairment measured by rotarod test in mice; details: mouse, in vivo
Procedure, shortened: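 Trained male Crl:CD-1(ICR)BR mice (22-24 g) were dosed orally at 5 mL/kg 60 min before testing on a 3-cm rod rotating at 10 rpm. Falls during a 2-min period were counted. TD50, the dose making 50% of animals fall, was calculated by probit analysis, with 10-20 animals per dose.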

[5] = tested on: Mus musculus; experiment: Compound was tested for anticonvulsant potency using the intravenous-BIC (bicuculline) test in mice; 0 out of 20 mice exhibited anticonvulsant activity; type: functional
[6] = tested on: Mus musculus; experiment: Compound was tested for anticonvulsant potency using the 3-MPA (3-mercaptopropionic acid) test in mice upon peroral administration; type: functional; details: po
Procedure, shortened: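 Male Crl:CD-1(ICR)BR mice (22-24 g) were dosed orally at 5 mL/kg 60 min before 3-mercaptopropionic acid 60 mg/kg sc, a dose convulsing at least 97% of vehicle-treated mice. The end point was hindlimb tonic extension. ED50 (95% confidence interval) was obtained by probit analysis, with 10-20 animals per dose.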

[7] = tested on: Mus musculus; experiment: Compound was tested for anticonvulsant potency using the STRY (strychnine) test in mice upon peroral administration; type: functional; details: po
[8] = tested on: Mus musculus; experiment: Anticonvulsant potency using the PTX (picrotoxin) test in mice by peroral administration; type: functional; details: po
[9] = tested on: Mus musculus; experiment: Compound was tested for anticonvulsant potency using the intravenous-BIC (bicuculline) test in mice; 5 out of 20 mice exhibited anticonvulsant activity; type: functional
[10] = species on record: Mus musculus; experiment: Compound was tested for toxicity using neurological impairment measured by rotarod test in mice; type: functional
Procedure, shortened: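 Trained male Crl:CD-1(ICR)BR mice, 22-24 g, dosed orally 60 min before being placed on a 3-cm rod turning at 10 rpm. Mice falling during a 2-min test were counted. Dosing volume 5 mL/kg, 10-20 animals/dose. TD50, the dose making 50% fall, by probit analysis with 95% confidence interval. Some values given as fraction affected at one dose.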

[11] = tested on: Mus musculus; experiment: Compound was tested for anticonvulsant potency using the intravenous-BIC (bicuculline) test in mice; 6 out of 20 mice exhibited anticonvulsant activity; type: functional
[12] = tested on: Mus musculus; experiment: Compound was tested for anticonvulsant potency using the intravenous-BIC (bicuculline) test in mice; 8 out of 20 mice exhibited anticonvulsant activity; type: functional
[13] = tested on: Mus musculus; experiment: Compound was tested for anticonvulsant potency using the intravenous-BIC (bicuculline) test in mice; 2 out of 10 mice exhibited anticonvulsant activity; type: functional

Structure (SMILES) | ED50 [2] | ED50 [3] | TD50 [4] | other results
CNC(=O)[C@H](NCc1ccc(OCc2ccccc2)cc1)C(C)O (stereo partly drawn) | – | – | – | ED50 [1]: 21 mg/kg
CNC(=O)[C@@H](CO)NCc1ccc(OCc2ccccc2)cc1 | 22.8 mg/kg | – | – | ED50 [1]: 16.3 mg/kg
NC(=O)CNCc1ccccc1 | – | 490 mg/kg | – | –
NC(=O)CNCc1ccc(OCc2ccccc2)cc1 | 11.5 mg/kg | 68.6 mg/kg | 473 mg/kg | –
C[C@@H](NCc1ccc(OCc2cccnc2)cc1)C(N)=O | – | – | – | ED50 [5]: > 400 mg/kg
CNC(=O)[C@@H](CO)NCc1ccc(OCc2cccc(C)c2)cc1 | 30.6 mg/kg | 41.3 mg/kg | 1250 mg/kg | –
CC[C@H](NCc1ccc(OCc2ccccc2)cc1)C(N)=O | – | 119 mg/kg | – | –
C[C@@H](NCc1ccc(OCc2ccco2)cc1)C(N)=O | – | 116 mg/kg | – | –
CNC(=O)[C@H](CCSC)NCc1ccc(OCc2ccccc2)cc1 | – | 239 mg/kg | – | –
CC[C@@H](NCc1ccc(OCc2ccccc2)cc1)C(N)=O | 7.2 mg/kg | 55 mg/kg | 277 mg/kg | –
CNC(=O)[C@@H](CO)NCc1ccc(OCc2ccccc2C(F)(F)F)cc1 | – | 85.6 mg/kg | – | –
CNC(=O)[C@@H](CO)NCc1ccc(OCc2cccc(F)c2)cc1 | 13 mg/kg | 25.1 mg/kg | 915 mg/kg | ED50 [6]: 35.6 mg/kg; ED50 [7]: > 250 mg/kg; ED50 [8]: 120 mg/kg
CNC(=O)[C@@H](CO)NCc1ccc(OCc2ccc(Cl)cc2)cc1 | – | 216 mg/kg | – | –
C[C@@H](NCc1ccc(CCc2ccccc2)cc1)C(N)=O | 17.8 mg/kg | 40.3 mg/kg | 630 mg/kg | –
CCCC(CCC)C(=O)O [VALPROIC ACID] | – | 414 mg/kg | 1180 mg/kg | ED50 [6]: 167 mg/kg; ED50 [7]: 538 mg/kg; ED50 [8]: 350 mg/kg
C[C@@H](NCc1ccc(OCc2ccccn2)cc1)C(N)=O | – | 172 mg/kg | – | –
C[C@@H](NCc1ccc(SCc2ccccc2)cc1)C(N)=O | 8.6 mg/kg | 24.8 mg/kg | 633 mg/kg | –
CNC(=O)[C@H](C)NCc1ccc(OCc2ccccc2)cc1 | 7 mg/kg | 8.4 mg/kg | 224 mg/kg | –
C[C@@H](NCc1ccc(-c2ccccc2)cc1)C(N)=O | – | 231 mg/kg | – | –

Structure (SMILES) | ED50 [2] | ED50 [3] | TD50 [4] | other results
NC(=O)CNCCc1ccc(OCc2cccc(Cl)c2)cc1 | – | 192 mg/kg | – | –
CCCCC(C)NCC(N)=O (stereo not drawn) | – | 640 mg/kg | – | –
CNC(=O)[C@@H](CC(C)C)NCc1ccc(OCc2ccccc2)cc1 | – | 192 mg/kg | – | –
CNC(=O)[C@H](CC(C)C)NCc1ccc(OCc2ccccc2)cc1 | – | – | – | ED50 [9]: > 100 mg/kg
O=C1NC(=O)C(c2ccccc2)(c2ccccc2)N1 [PHENYTOIN] | 3.8 mg/kg | 42.1 mg/kg | – | ED50 [6]: 11.3 mg/kg; ED50 [7]: > 200 mg/kg; ED50 [8]: > 100 mg/kg; TD50 [10]: 243 mg/kg
CNC(=O)[C@@H](CO)NCc1ccc(OCc2cccc(C(F)(F)F)c2)cc1 | 13.1 mg/kg | 19.5 mg/kg | 750 mg/kg | –
O=C(CNCc1ccc(OCc2cccc(Cl)c2)cc1)OCc1ccccc1 | – | – | – | ED50 [11]: > 400 mg/kg
CCCCCNCC(N)=O [MILACEMIDE] | – | 701 mg/kg | – | –
NC(=O)CNc1ccc(OCc2cccc(Cl)c2)cc1 | – | – | – | ED50 [9]: 400 mg/kg
CNC(=O)[C@@H](CO)NCc1ccc(OCc2cccc(OC)c2)cc1 | – | 109 mg/kg | – | –
C[C@@H](NCc1ccc(OCCc2ccccc2)cc1)C(N)=O | 12.2 mg/kg | 24.9 mg/kg | 1120 mg/kg | –
NC(=O)CCNCCc1ccc(OCc2cccc(Cl)c2)cc1 | – | – | – | ED50 [12]: > 400 mg/kg
C[C@H](Nc1cccc(OCc2ccccc2)c1)C(N)=O | – | 79.7 mg/kg | – | –
C[C@@H](NCc1ccc(/C=C/c2ccccc2)cc1)C(N)=O | – | – | – | ED50 [9]: 400 mg/kg
C[C@@H](NCc1ccc(NCc2ccccc2)cc1)C(N)=O | 11.5 mg/kg | 9.3 mg/kg | 217 mg/kg | ED50 [6]: 16.3 mg/kg; ED50 [7]: 50.3 mg/kg; ED50 [8]: 37.5 mg/kg
Nc1nnc(-c2cccc(Cl)c2Cl)c(N)n1 [LAMOTRIGINE] | 2.2 mg/kg | 10.2 mg/kg | 84 mg/kg | ED50 [6]: > 40 mg/kg; ED50 [7]: > 40 mg/kg
CN(CC(N)=O)Cc1ccc(OCc2cccc(Cl)c2)cc1 | 70 mg/kg | 114 mg/kg | – | –
C[C@@H](NCc1ccc(OCc2ccncc2)cc1)C(N)=O | – | – | – | ED50 [13]: > 400 mg/kg

Source: ChEMBL document CHEMBL1131598, “Synthesis and anticonvulsant activity of a new class of 2-[(arylalky)amino]alkanamide derivatives” (J Med Chem, 1998)
